Calls of active or inactive are those of the source. The calls are words filed in the database; no cut-off is given here.
Legend:
Cytochrome P450 2A6 = molecular target: T1, Cytochrome P450 2A6 (Homo sapiens, UniProt P11509); assay: Inhibition of human liver microsome CYP2A6 by LC-MS-MS analysis; type: ADME
T1 sequence (P11509 whole entry): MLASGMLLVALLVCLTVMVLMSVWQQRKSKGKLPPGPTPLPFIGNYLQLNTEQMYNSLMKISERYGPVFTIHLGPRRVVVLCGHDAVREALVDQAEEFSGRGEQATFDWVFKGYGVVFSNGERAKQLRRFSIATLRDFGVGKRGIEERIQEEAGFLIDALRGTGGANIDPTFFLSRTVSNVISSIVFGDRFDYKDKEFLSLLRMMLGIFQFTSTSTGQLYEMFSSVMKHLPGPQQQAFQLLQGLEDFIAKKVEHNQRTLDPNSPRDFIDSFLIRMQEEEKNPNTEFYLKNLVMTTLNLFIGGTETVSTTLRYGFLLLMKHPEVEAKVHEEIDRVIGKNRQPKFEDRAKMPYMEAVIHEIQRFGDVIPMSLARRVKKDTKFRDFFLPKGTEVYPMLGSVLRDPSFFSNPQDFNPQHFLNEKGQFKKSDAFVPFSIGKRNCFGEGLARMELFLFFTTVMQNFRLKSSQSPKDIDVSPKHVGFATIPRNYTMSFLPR
How it was run: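 Pooled human liver microsomes (50 donors) at 0.5 mg/mL protein, incubated for 10 min with isoform-selective probe substrates. Metabolite formation was detected by LC–MS/MS with positive ESI.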

MV4-11 [1] = assay: Antitumor activity against human MV4-11 cells xenografted in CrTacNCr-Fox1(nu) athymic mouse assessed as tumor growth inhibition at 100 mg/kg, po bid administered 10 days post implantation daily for 7 days measured after 11 days; type: functional, organism-based; design: dose 100 mg/kg
How it was run: (§1)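 Female adult athymic nude mice implanted subcutaneously with 10^7 FLT3-ITD-positive MV4-11 cells; treatment started 10 days after implantation, once mean tumor volume was at least 100 mm^3. Oral dosing at 50 or 100 mg/kg (n = 5 per group), twice daily for 7 days, then once daily for a further 4 days. Vehicle: 10% DMSO, 20% PEG 400, 5% Tween 80, 65% water. Tumor volume followed to day 60.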

[2] = Metabolic stability in mouse liver microsomes assessed as parent compound metabolism after 30 mins by LC-MS analysis; type: ADME, Microsome; conditions: read-out: Drug metabolism
How it was run: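 Male CD1 mouse liver microsomes (1 mg/mL protein) incubated with 10 μM compound plus NADPH 1 mM, UDPGA 2.5 mM and MgCl2 3 mM in 10 mM PBS at 37 °C for 0 and 30 min. NADPH/UDPGA-free controls included. LC–MS quantitation of remaining compound; reported as percent parent metabolized after 30 min.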

[3] = Lipophilicity, log D of the compound; type: physicochemical; conditions: octanol/water
MV4-11 [4] = assay: Antitumor activity against human MV4-11 cells xenografted in CrTacNCr-Fox1(nu) athymic mouse assessed as reduction in tumor relapse at 50 to 100 mg/kg, po bid administered 10 days post implantation daily for 7 days measured after 60 days; type: functional; design: scale not given: the % may be the effect or the level left; conditions: dose mg/kg 50-100
How it was run: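 Female adult CrTacNcr-Fox1(nu) athymic mice, s.c. 10^7 FLT3-ITD-positive MV4-11 cells; treatment began at 10 days (mean tumor volume at least 100 mm^3). Oral 50 or 100 mg/kg in 10% DMSO, 20% PEG 400, 5% Tween 80, 65% water, or vehicle alone; n = 5 per group. Dosed twice daily for 7 days, then once daily for 4 days; study ended day 60.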

Caco-2 = assay: Permeability across human Caco2 cells; type: ADME, cell-based
[5] = Metabolic stability in human liver microsomes assessed as parent compound metabolism after 30 mins by LC-MS analysis; type: ADME, Microsome; conditions: read-out: Drug metabolism
How it was run: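 Test compound at 10 μM with pooled mixed-gender human liver microsomes (1 mg/mL protein), NADPH 1 mM, UDPGA 2.5 mM and MgCl2 3 mM in 10 mM PBS at 37 °C for 0 and 30 min. Controls omit NADPH/UDPGA. Compound remaining measured by LC–MS; reported as percent of parent metabolized at 30 min.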

Mus musculus [6] = assay: Inhibition of Stat5 phosphorylation at Y694 in tumor of human MV4-11 cells xenografted CrTacNCr-Fox1(nu) athymic mouse at 50 to 100 mg/kg, po bid for 4 days measured after 2 hrs post final dose; type: functional, organism-based
How it was run: (§2)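 MV4-11 xenograft-bearing athymic mice dosed orally at 50 or 100 mg/kg twice daily for 4 days, starting 17 days after implantation. Tumors harvested 2 h after the final dose. Western blotting for phospho-histone H3 (S10) and phospho-Stat5 (Y694), with total histone H3, total Stat5 and GAPDH as loading controls.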

[7] = Clearance in Sprague-Dawley rat at 5 mg/kg, iv; type: ADME, organism-based; design: dose 5 mg/kg, route intravenous; conditions: in vivo
How it was run: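 Female Sprague–Dawley rats given 5 mg/kg iv in 10% DMSO, 5% Tween 20, 85% saline, 0.3% 1 M HCl. Serial tail vein bleeds at 15 and 30 min and 2, 4, 6, 24 h; plasma protein-precipitated with methanol with olomoucine internal standard; drug quantified by LC–MS (positive ESI MRM). Clearance given as L/h and mL/min/kg.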

Mus musculus [8] = assay: Inhibition of Histone H3 phosphorylation in tumor of human MV4-11 cells xenografted CrTacNCr-Fox1(nu) athymic mouse at 50 to 100 mg/kg, po bid for 4 days measured after 2 hrs post final dose; type: functional, organism-based; how it was run: as §2
MV4-11 [9] = assay: Antitumor activity against human MV4-11 cells xenografted in po dosed CrTacNCr-Fox1(nu) athymic mouse assessed as tumor growth inhibition administered 10 days post implantation twice daily for 7 days; type: functional, organism-based; how it was run: as §1
Cytochrome P450 3A4 = Cytochrome P450 3A4 (Homo sapiens, UniProt P08684); assay: Inhibition of human liver microsome CYP3A4 by LC-MS-MS analysis; type: ADME
Cytochrome P450 3A4, sequence (P08684 whole entry): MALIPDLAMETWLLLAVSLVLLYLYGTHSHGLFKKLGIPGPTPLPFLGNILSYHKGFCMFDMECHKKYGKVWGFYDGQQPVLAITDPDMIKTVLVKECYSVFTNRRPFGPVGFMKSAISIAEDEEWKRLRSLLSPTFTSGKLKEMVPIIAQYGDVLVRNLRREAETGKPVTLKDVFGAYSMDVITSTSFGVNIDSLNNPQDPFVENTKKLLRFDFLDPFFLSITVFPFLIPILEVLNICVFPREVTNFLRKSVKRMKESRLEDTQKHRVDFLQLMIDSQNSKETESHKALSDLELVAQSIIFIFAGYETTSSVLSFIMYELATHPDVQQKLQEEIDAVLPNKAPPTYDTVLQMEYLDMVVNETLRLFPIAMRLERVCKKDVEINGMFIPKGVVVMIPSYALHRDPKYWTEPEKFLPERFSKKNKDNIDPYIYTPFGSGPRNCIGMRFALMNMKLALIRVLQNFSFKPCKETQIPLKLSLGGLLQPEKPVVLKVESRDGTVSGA
How it was run: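 Pooled human liver microsomes (50 donors) at 0.5 mg/mL protein, 10 min incubation; metabolite detected by LC-MS/MS with positive ESI.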

[10] = molecular target: Vascular endothelial growth factor receptor 1 (Homo sapiens) (UniProt P17948); assay: Inhibition of FLT1 at 1 uM
Vascular endothelial growth factor receptor 1 (Homo sapiens), sequence (P17948 whole entry): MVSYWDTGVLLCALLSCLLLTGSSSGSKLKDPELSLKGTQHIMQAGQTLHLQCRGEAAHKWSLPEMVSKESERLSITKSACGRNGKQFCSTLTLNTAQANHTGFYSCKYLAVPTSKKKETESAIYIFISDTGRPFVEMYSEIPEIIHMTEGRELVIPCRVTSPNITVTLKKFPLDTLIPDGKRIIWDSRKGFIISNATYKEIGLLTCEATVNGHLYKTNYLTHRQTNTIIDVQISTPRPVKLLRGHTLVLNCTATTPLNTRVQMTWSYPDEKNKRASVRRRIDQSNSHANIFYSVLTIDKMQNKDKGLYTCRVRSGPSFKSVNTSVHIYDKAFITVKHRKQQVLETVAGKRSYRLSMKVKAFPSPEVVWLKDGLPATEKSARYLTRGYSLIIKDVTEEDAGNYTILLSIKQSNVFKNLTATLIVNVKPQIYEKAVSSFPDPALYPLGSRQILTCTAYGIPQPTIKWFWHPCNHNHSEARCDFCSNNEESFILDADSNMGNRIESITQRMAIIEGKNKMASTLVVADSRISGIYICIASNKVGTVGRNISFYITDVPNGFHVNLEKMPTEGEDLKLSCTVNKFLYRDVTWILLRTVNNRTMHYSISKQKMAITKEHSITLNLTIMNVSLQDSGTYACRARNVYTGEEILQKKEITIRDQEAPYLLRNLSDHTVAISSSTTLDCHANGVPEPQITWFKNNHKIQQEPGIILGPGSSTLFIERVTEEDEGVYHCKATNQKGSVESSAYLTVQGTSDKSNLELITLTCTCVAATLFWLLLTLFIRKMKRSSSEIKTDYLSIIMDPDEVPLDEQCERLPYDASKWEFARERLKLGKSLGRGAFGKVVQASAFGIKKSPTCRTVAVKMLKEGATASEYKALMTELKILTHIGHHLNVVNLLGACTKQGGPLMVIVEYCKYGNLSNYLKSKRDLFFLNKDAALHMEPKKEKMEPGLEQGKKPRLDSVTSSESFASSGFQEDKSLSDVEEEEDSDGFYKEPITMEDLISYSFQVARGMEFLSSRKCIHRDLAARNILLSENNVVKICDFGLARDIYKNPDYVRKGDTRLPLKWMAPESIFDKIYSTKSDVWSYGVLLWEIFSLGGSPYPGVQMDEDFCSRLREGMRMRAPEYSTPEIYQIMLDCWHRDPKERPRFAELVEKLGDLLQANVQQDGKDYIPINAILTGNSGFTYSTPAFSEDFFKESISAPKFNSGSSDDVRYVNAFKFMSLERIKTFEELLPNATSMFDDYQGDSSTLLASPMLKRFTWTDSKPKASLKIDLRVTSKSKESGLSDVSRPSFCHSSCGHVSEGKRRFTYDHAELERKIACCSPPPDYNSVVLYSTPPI
How it was run: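 KINOMEScan competition-binding panel of 442 kinases (386 nonmutant) tested at 1 μM. Binding is read as percent of control ligand competition; <10% of control counts as a hit for the S(10) score.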

[11] = Oral bioavailability in Balb/C mouse at 5 mg/kg; type: ADME, organism-based; conditions: in vivo
How it was run: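 Female Balb/C mice given 5 mg/kg po or iv in 10% DMSO, 5% Tween 20 in saline. Killed at 5, 15, 30 min and 1, 2, 4, 6, 24 h; plasma from cardiac blood. Methanol protein precipitation with olomoucine internal standard, then LC-MS (reverse-phase C18, positive ESI MRM).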

[12] = Clearance in Balb/C mouse at 5 mg/kg, iv; type: ADME, organism-based; design: dose 5 mg/kg, route intravenous; conditions: in vivo
How it was run: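 Female Balb/C mice given a single 5 mg kg^-1 iv dose in 10% DMSO, 5% Tween 20 in saline. Mice sacrificed at 5, 15, 30 min and 1, 2, 4, 6, 24 h. Plasma from cardiac blood, methanol protein precipitation with olomoucine internal standard, LC–MS (positive ESI MRM). Clearance given in L/h.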

For Cc1nn(C)cc1-c1nc2c(N3CCN(Cc4ccc(Cl)cc4)CC3)c(Cl)cnc2[nH]1 [MOBINITINIB], the IC50 (Cytochrome P450 2A6) was > 10 µM, the Activity (MV4-11 [1]) was “Active” and the metabolised at 0.5 h [2] was 34%. For the same compound, the logD [3] was 3.84, the Activity (MV4-11 [4]) was 60% and the permeability (Caco-2) was 18.6 ×10⁻⁶ cm/s. The metabolised at 0.5 h [5] was 10%, the inhibition (Mus musculus [6]) was “Active” and the clearance [7] was 0.95 mL/min. The inhibition (Mus musculus [8]) was “Active”, the TGI (MV4-11 [9]) was “Dose-dependent effect” and the IC50 (Cytochrome P450 3A4) was > 10 µM. For the same compound, the inhibition [10] was 0.3%, the bioavailability [11] was 100% and the clearance [12] was 0.967 mL/min.

Source: ChEMBL document CHEMBL2203264, “Optimization of imidazo[4,5-b]pyridine-based kinase inhibitors: identification of a dual FLT3/Aurora kinase inhibitor as an orally bioavailable preclinical development candidate for the treatment of acute myeloid leukemia” (J Med Chem, 2012)
